From ChEMBL document CHEMBL4325828, “The Design, Synthesis, and Characterizations of Spore Germination Inhibitors Effective against an Epidemic Strain of Clostridium difficile” (J Med Chem, 2018) come the findings set out here.

Molecules are shown by their SMILES.

This assay deals with Clostridioides difficile. The assay can be described thus: Antibacterial activity against Clostridium difficile R20291 assessed as inhibition of spore germination by measuring heat activated spore germination levels at 125 uM in presence of 6 mM taurocholate and 12 mM glycine measured every minute for 2 hrs by standard optical density assay relative to control. Format: functional. Also on record: scale not given: the % may be the effect or the level left. Summed up:
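R20291 spores were screened at a single 125 µM concentration, with germination followed as the fall in absorbance at 580 nm. Compounds not soluble at 125 µM by visual inspection were discarded. Inhibition is relative to untreated spore samples.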
Regarding `C[C@H](CCC(=O)NCc1ccc(S(N)(=O)=O)cc1)[C@H]1CC[C@H]2[C@@H]3[C@H](O)C[C@@H]4C[C@H](O)CC[C@]4(C)[C@H]3C[C@H](O)[C@]12C`, the Activity was 109%. In the case of `C[C@H](CCC(=O)NCCCO)[C@H]1CC[C@H]2[C@@H]3[C@H](O)C[C@@H]4C[C@H](O)CC[C@]4(C)[C@H]3C[C@H](O)[C@]12C`, the Activity is 92%. `Cc1csc(NC(=O)CC[C@@H](C)[C@H]2CC[C@H]3[C@@H]4[C@H](O)C[C@@H]5C[C@H](O)CC[C@]5(C)[C@H]4C[C@H](O)[C@]23C)n1`: the Activity is listed as 84%.

Consider `C[C@H](CCC(=O)NCCCN1C(=O)C(=O)c2ccccc21)[C@H]1CC[C@H]2[C@@H]3[C@H](O)C[C@@H]4C[C@H](O)CC[C@]4(C)[C@H]3C[C@H](O)[C@]12C`, for which the Activity worked out at 95%. For the compound `C[C@H](CCC(=O)NCc1ccc(N)cc1)[C@H]1CC[C@H]2[C@@H]3[C@H](O)C[C@@H]4C[C@H](O)CC[C@]4(C)[C@H]3C[C@H](O)[C@]12C`, the Activity worked out at 104%. With `COc1ccc(CCNC(=O)CC[C@@H](C)[C@H]2CC[C@H]3[C@@H]4[C@H](O)C[C@@H]5C[C@H](O)CC[C@]5(C)[C@H]4C[C@H](O)[C@]23C)c(OC)c1`, the Activity was 101%. For `C[C@H](CCC(=O)NCc1ccccc1N)[C@H]1CC[C@H]2[C@@H]3[C@H](O)C[C@@H]4C[C@H](O)CC[C@]4(C)[C@H]3C[C@H](O)[C@]12C` the value was 95%; for `COc1ccc(CNC(=O)CC[C@@H](C)[C@H]2CC[C@H]3[C@@H]4[C@H](O)C[C@@H]5C[C@H](O)CC[C@]5(C)[C@H]4C[C@H](O)[C@]23C)c(OC)c1`, 85%. In the case of `C[C@H](CCC(=O)NCc1ccc([N+](=O)[O-])cc1)[C@H]1CC[C@H]2[C@@H]3[C@H](O)C[C@@H]4C[C@H](O)CC[C@]4(C)[C@H]3C[C@H](O)[C@]12C`, the Activity came out at 88%. Regarding `C[C@H](CCC(=O)NCCCCNC(=O)OC(C)(C)C)[C@H]1CC[C@H]2[C@@H]3[C@H](O)C[C@@H]4C[C@H](O)CC[C@]4(C)[C@H]3C[C@H](O)[C@]12C`, the Activity is 117%. As for `CCOC(=O)CCCNC(=O)CC[C@@H](C)[C@H]1CC[C@H]2[C@@H]3[C@H](O)C[C@@H]4C[C@H](O)CC[C@]4(C)[C@H]3C[C@H](O)[C@]12C`, the Activity worked out at 95%.

Take `C[C@H](CCC(=O)NCCCN1C(=O)c2ccccc2C1=O)[C@H]1CC[C@H]2[C@@H]3[C@H](O)C[C@@H]4C[C@H](O)CC[C@]4(C)[C@H]3C[C@H](O)[C@]12C`: the Activity is recorded as 82%. Regarding `COC(=O)C(NC(=O)CC[C@@H](C)[C@H]1CC[C@H]2[C@@H]3[C@H](O)C[C@@H]4C[C@H](O)CC[C@]4(C)[C@H]3C[C@H](O)[C@]12C)C(C)C` (stereo not given in full), the Activity was 100%. On to `C[C@H](CCC(=O)NCCC#N)[C@H]1CC[C@H]2[C@@H]3[C@H](O)C[C@@H]4C[C@H](O)CC[C@]4(C)[C@H]3C[C@H](O)[C@]12C`, for which the Activity is recorded as 112%. On to `COc1cc(CNC(=O)CC[C@@H](C)[C@H]2CC[C@H]3[C@@H]4[C@H](O)C[C@@H]5C[C@H](O)CC[C@]5(C)[C@H]4C[C@H](O)[C@]23C)cc(OC)c1`, for which the Activity turned out to be 99%. `C[C@H](CCC(=O)NCCc1cccs1)[C@H]1CC[C@H]2[C@@H]3[C@H](O)C[C@@H]4C[C@H](O)CC[C@]4(C)[C@H]3C[C@H](O)[C@]12C`: the Activity turned out to be 93%.

Turning to `C[C@H](CCC(=O)NCc1ccccc1)[C@H]1CC[C@H]2[C@@H]3[C@H](O)C[C@@H]4C[C@H](O)CC[C@]4(C)[C@H]3C[C@H](O)[C@]12C`, the Activity is reported as 70%. In the case of `C[C@H](CCC(=O)NCCN1CCCC1)[C@H]1CC[C@H]2[C@@H]3[C@H](O)C[C@@H]4C[C@H](O)CC[C@]4(C)[C@H]3C[C@H](O)[C@]12C` it was 101%; in that of `C[C@H](CCC(=O)NC(CCC(=O)O)C(=O)O)[C@H]1CC[C@H]2[C@@H]3[C@H](O)C[C@@H]4C[C@H](O)CC[C@]4(C)[C@H]3C[C@H](O)[C@]12C` (stereo not given in full), 114%.

As for `C[C@H](CCC(=O)NCCCN)[C@H]1CC[C@H]2[C@@H]3[C@H](O)C[C@@H]4C[C@H](O)CC[C@]4(C)[C@H]3C[C@H](O)[C@]12C.Cl`, the Activity amounted to 124%. On to `C[C@H](CCC(=O)Nc1ccc(N)cc1)[C@H]1CC[C@H]2[C@@H]3[C@H](O)C[C@@H]4C[C@H](O)CC[C@]4(C)[C@H]3C[C@H](O)[C@]12C.Cl`, for which the Activity is 82%. Consider `C[C@H](CCC(=O)NCCCCN)[C@H]1CC[C@H]2[C@@H]3[C@H](O)C[C@@H]4C[C@H](O)CC[C@]4(C)[C@H]3C[C@H](O)[C@]12C.Cl`, for which the Activity was 104%. Turning to `C[C@H](CCC(=O)NCc1cccnc1)[C@H]1CC[C@H]2[C@@H]3[C@H](O)C[C@@H]4C[C@H](O)CC[C@]4(C)[C@H]3C[C@H](O)[C@]12C`, the Activity is 94%.

`C[C@H](CCC(=O)NCCc1ccccc1)[C@H]1CC[C@H]2[C@@H]3[C@H](O)C[C@@H]4C[C@H](O)CC[C@]4(C)[C@H]3C[C@H](O)[C@]12C`: the Activity is recorded as 104%. Turning to `C[C@H](CCC(=O)NCCN1C(=O)c2ccccc2C1=O)[C@H]1CC[C@H]2[C@@H]3[C@H](O)C[C@@H]4C[C@H](O)CC[C@]4(C)[C@H]3C[C@H](O)[C@]12C`, the Activity is reported as 78%. For `C[C@H](CCC(=O)NCC(c1ccccc1)c1ccccc1)[C@H]1CC[C@H]2[C@@H]3[C@H](O)C[C@@H]4C[C@H](O)CC[C@]4(C)[C@H]3C[C@H](O)[C@]12C`, the Activity came to 101%.

On to `C[C@H](CCC(=O)NC(Cc1ccccc1)C(=O)O)[C@H]1CC[C@H]2[C@@H]3[C@H](O)C[C@@H]4C[C@H](O)CC[C@]4(C)[C@H]3C[C@H](O)[C@]12C` (stereo not given in full), for which the Activity came to 108%. Regarding `COC(=O)C(Cc1ccccc1)NC(=O)CC[C@@H](C)[C@H]1CC[C@H]2[C@@H]3[C@H](O)C[C@@H]4C[C@H](O)CC[C@]4(C)[C@H]3C[C@H](O)[C@]12C` (stereo not given in full), the Activity amounted to 84%. In the case of `C[C@H](CCC(=O)NCc1ccc(Cl)c(Cl)c1)[C@H]1CC[C@H]2[C@@H]3[C@H](O)C[C@@H]4C[C@H](O)CC[C@]4(C)[C@H]3C[C@H](O)[C@]12C` it was 111%. For `C[C@H](CCC(=O)NCc1ccccn1)[C@H]1CC[C@H]2[C@@H]3[C@H](O)C[C@@H]4C[C@H](O)CC[C@]4(C)[C@H]3C[C@H](O)[C@]12C`, the Activity came out at 93%.
